Kir21 block: inhibitors of mouse Kir2.1 inward-rectifier potassium channel. P35561. HEK293-Kir2.1, FluxOR thallium flux fluorescence; hits give low values. B-score at 10 µM. 310,000 compounds, 0.85% hits;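 active = fluorescence ratio B-score at or below minus 3 SD of library scores, with starting-brightness B-score within 2 SD, cut at about -4.2 in these data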;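 note: channel flux triggered by added potassium and thallium sulfate stimulus; B-score of peak minus minimum fluorescence over baseline after thallium stimulus; more negative B-score means stronger Kir2.1 block with less thallium influx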
Target sequence (P35561 whole entry, looked up): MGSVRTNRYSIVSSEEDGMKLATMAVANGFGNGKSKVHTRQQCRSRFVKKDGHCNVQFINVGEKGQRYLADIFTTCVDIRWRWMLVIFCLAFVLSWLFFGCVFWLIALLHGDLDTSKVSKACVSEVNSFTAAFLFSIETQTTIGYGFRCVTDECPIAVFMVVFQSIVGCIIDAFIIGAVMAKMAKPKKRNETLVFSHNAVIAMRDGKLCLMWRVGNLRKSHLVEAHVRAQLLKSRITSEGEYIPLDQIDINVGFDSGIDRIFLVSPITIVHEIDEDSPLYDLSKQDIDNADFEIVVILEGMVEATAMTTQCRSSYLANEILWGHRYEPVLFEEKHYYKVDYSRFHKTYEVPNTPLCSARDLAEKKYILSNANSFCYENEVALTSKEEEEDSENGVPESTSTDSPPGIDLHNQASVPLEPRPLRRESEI
KCNK3 inh: human KCNK3 channel inhibition, primary screen | CHO-KCNK3 thallium flux, FluxOR fluorescence; hits give low values | B-score at 10 µM | 340,000 compounds, 0.84% hits;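 active = B-score under library mean minus 4 SD, starting fluorescence ratio at most library mean plus 5 SD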;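 note: more negative B-score means stronger inhibition of thallium flux through KCNK3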
KCNQ1 block: inhibitors of human KCNQ1 potassium channel; CHO-K1 KCNQ1, FluxOR thallium flux fluorescence; hits give high values; B-score at 10 µM; 310,000 compounds, 1.3% hits;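 active = compounds whose thallium flux B-score, printed positive for inhibition, exceeds three library SD while starting fluorescence stays within three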;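 note: channel opened by potassium depolarization with thallium stimulus after 20 min compound exposure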
KCNK9 inh: human KCNK9 channel inhibition | Q9NPC2 | HEK293 KCNK9, FluxOR thallium flux fluorescence; hits give low values | B-score at 10 µM | 310,000 compounds, 1.2% hits | AID 488922;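 active = ratio B-score over 3 SD below the library mean, with starting fluorescence within 5 SD of its mean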;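 note: negative B-score means less thallium flux so channel inhibition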
hERG rescue: shields human hERG channel from block by proarrhythmic agents; Q12809; CHO-hERG, FluxOR thallium flux, dofetilide IC70 present; activation (rescue from dofetilide block), less the hit threshold, % at 10 µM; 310,000 compounds, 0.51% hits; AID 1511;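 active = activation above the mean of controls blocked by dofetilide plus 5 SD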;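 note: thallium influx through hERG after potassium depolarization seen as dye fluorescence rise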
KCNQ1 pot: potentiators or activators of human KCNQ1 potassium channel. 310,000 compounds, 0.35% hits. B-score at 10 µM. CHO-K1 KCNQ1, thallium flux FluxOR fluorescence; hits give high values. AID 2648;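 active = fluorescence ratio B-score, a plate-corrected score, at least three library SD, with initial intensity B-score within 5 SD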
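Medium – assay buffer, equal DMSO in all wells · Material – CHO-K1 cell line with stable KCNQ1 potassium channel expression · Signal – kinetic FluxOR thallium fluorescence, 10-s 1-Hz baseline, 110-s post-stimulus read · Compound – single concentration per compound, DMSO matched to controls · Schedule – 37 °C overnight plating, 90-min dark dye load, 20-min compound pretreatment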
KCNK9 block conf: human KCNK9 inhibitor confirmation; 4,900 compounds, 43% hits; HEK293 KCNK9 cells, FluxOR thallium flux fluorescence; inhibition, % at 10 µM; shares compounds with KCNK9 inh;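 active = thallium signal inhibited by more than 5 SD of the compound-free buffer control wells, on both duplicate plates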;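 note: 0% = assay buffer control wells without compound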
Kir21 sel: tests whether KCNK9 modulators also affect mouse Kir2.1. shares compounds with KCNK9 inh. Kir2.1 cells, FluxOR thallium flux fluorescence. inhibition, % at 10 µM. 4,900 compounds, 4% hits. AID 492993;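 active = thallium signal drop more than 5 SD beyond the mean of the no-compound control wells, seen in both duplicate plates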;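 note: signal is fluorescence rise after thallium addition divided by baseline fluorescence; plate controls were assay buffer only for no effect and full block by chlorpromazine control for full effect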
KCNK9 uninduced: second check of KCNK9 modulator effects in non-induced HEK293 cells; AID 492997; shares compounds with KCNK9 inh; 4,900 compounds, 40% hits; inhibition, % at 10 µM; FluxOR thallium flux;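 active = thallium signal drop beyond 5 SD of the untreated control mean, on both duplicate plates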;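 note: plate controls were buffer only IC0 wells for no effect and SID17386958 at its maximal inhibitory level for full effect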
The depositor's hits bear a star; i = inactive; · = no result given; ! = a repeat was not active. Sampled rows, rich in hits. Any-hit rate of the full collection: about 3.7%.

SMILES	Kir21 block	KCNK3 inh	KCNQ1 block	KCNK9 inh	hERG rescue	KCNQ1 pot	KCNK9 block conf	Kir21 sel	KCNK9 uninduced
CCCSc1nc(N)nc2c1ncn2C1OC(CO)C(O)C1O (stereo unspecified)	·	i	·	·	·	·	·	·	·
CCOc1ccccc1NC1=C(OC)C(=O)C(Nc2ccccc2OCC)=C(OC)C1=O	·	i	·	·	·	·	·	·	·
Cc1cc(SCC(=O)N(C)C2CCCCC2)nc2ccccc12	·	i	·	·	·	·	·	·	·
CC(C)C1COC(c2cccc3ccccc23)=N1 (stereo unspecified)	-0.65	i	i	i	-6	i	·	·	·
c1ccc(CCNCCOc2ccccc2)cc1	-1.1	i	i	i	-8	i	·	·	·
CCOc1cc(/C=N/Nc2cccc(C(=O)O)c2)ccc1OC(=O)c1ccccc1	0.42	i	i	i	-4	i	i	i	i
C#CCCOC(=O)N1C2=NC(C(=O)OC)=C(C(=O)OC)[C@@H]3N(C)c4ccccc4[C@]23C[C@H]1C(=O)OC	0.31	i	i	i	-9	i	·	·	·
CC1SCC(NC(=O)c2ccc(Cl)cc2)CS1 (stereo unspecified)	-0.12	i	i	-14*	-9	i	i	i	24%*
CCC1SC2=NC(C)=C(C(=O)OCC(C)C)C(/C=C/c3ccccc3OC)N2C1=O (stereo unspecified)	-2.1	i	i	i	-15	i	32%*	i	47%*
CCOc1ccc(-c2cc(N3C(=O)Nc4ccccc4N3O)n[nH]2)cc1	0.18	i	i	i	-2	i	·	·	·
CCOP(=O)(OCC)c1nc(-c2ccccc2)oc1NCc1ccccc1	-1.5	i	i	i	-19	i	·	·	·
Cc1ccc(N=C(NOCc2ccc(Cl)cc2Cl)c2nonc2N)c(C)c1	0.26	i	i	-16*	-3	i	77%*	i	46%*
CCOC(=O)c1sc(NC(=O)CC)c(C#N)c1C	0.01	i	i	i	-10	i	·	·	·
O=C(Nc1ccc(Cl)cn1)c1cccc2c(Br)cccc12	-0.56	i	i	-17*	-7	i	71%*	i	42%*
OC(CSc1ccccc1Cl)CN1CCN(c2ccccc2F)CC1 (stereo unspecified)	-0.07	i	i	i	-17	i	i	i	i
CCn1c(SC)nnc1-c1sc2cc(Cl)ccc2c1Cl	1.5	i	i	-11*	-12	i	60%*	i	36%*
Cc1ccc2cc(C)c(N3CCN(c4ccccn4)CC3)nc2c1	-0.15	i	i	i	-9	i	i	i	26%*
N=c1n(CC(=O)c2ccc(Br)s2)c2ccccc2n1Cc1ccccc1	0.03	i	i	-10*	-21	i	52%*	i	30%*
COc1ccccc1C/C(N)=N/OC(=O)COc1cc(C)cc(C)c1C	-0.7	i	i	i	-4	i	·	·	·
CCCn1nnc(NC(=O)Cc2ccccc2)n1	-0.44	i	i	i	-8	i	·	·	·
N#Cc1cc2c(nc1SCc1cccc(Cl)c1)CCCCC2	-0.75	i	i	-8.3*	-8	i	27%*	i	35%*
O=C(c1cccnc1)N1CCN(c2ccccc2Cl)CC1	-0.72	·	i	i	-7	i	·	·	·
Cc1cccc(-n2c(=S)[nH]c3sc4c(c3c2=O)CCc2ccccc2-4)c1	0.82	i	i	i	3	8*	i	i	i

Screening data deposited in PubChem by Johns Hopkins Ion Channel Center.
